From ChEMBL document CHEMBL4257585, “Structure-Activity Relationships of Photoswitchable Diarylethene-Based β-Hairpin Peptides as Membranolytic Antimicrobial and Anticancer Agents” (J Med Chem, 2018) come the findings set out here.

≈ marks a conversion by molar mass, not a printed value.

A short description of series [1]: Selective ratio of HC50 for human RBC to IC50 for human HeLa cells. Type of series: toxicity. As to conditions: human red blood cells versus HeLa cells. The gist of the method:
(§1)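 Ratio of HC50 (RBC) to HeLa IC50 or to MIC against B. subtilis or E. coli; values measured in mg/mL and recalculated to μM, 2-fold dilution without curve fitting, accuracy within a factor of 2.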

A short description of series [2]: Hemolytic activity against human RBC assessed as hemolysis after 30 mins by colorimetric method. The note with it: human red blood cells (erythrocytes). Type of series: ADME, cell-based, Erythrocyte. The method in brief:
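Human erythrocytes washed twice in isotonic 172 mM Tris-HCl, pH 7.6; peptides dissolved in DMSO, diluted in buffer, two independent 10-step 2-fold series from 256 or 192 μg/mL. HC50 extrapolated as 50% hemolysis concentration.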

Series [3] has as its system Escherichia coli. Briefly: Antimicrobial activity against Escherichia coli DSM 1103 after 22 hrs by resazurin dye based spectrophotometry. The note with it: DSM 1103, 22 h. Type of series: functional. The method in brief: (§2)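 2-fold broth microdilution in Mueller–Hinton medium; peptide stocks 1024 μg/mL in 50% ethanol. Exponential-phase cultures diluted to OD550 0.2, then 1:100 (B. subtilis) or 1:1000 (E. coli), giving 5 × 10^5 CFU/mL per well. Incubated 22 h, 37 °C, static; then resazurin (0.2 mg/mL solution) added for 2 h at 37 °C, read visually and spectrophotometrically. Tested in both photoforms.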

Series [4] is described as follows: Therapeutic index, ratio of HC50 for human RBC to MIC for Escherichia coli DSM 1103. Type of series: toxicity. The note with it: human red blood cells versus Escherichia coli DSM 1103. The method in brief: as §1
Series [5] can be described thus: Therapeutic index, ratio of HC50 for human RBC to MIC for Bacillus subtilis DSM 347. The note with it: human red blood cells versus Bacillus subtilis DSM 347. Type of series: toxicity. The gist of the method: as §1
The test system of series [6] is HeLa. Briefly: Cytotoxicity against human HeLa cells assessed as reduction in cell viability after 24 hrs by MTT assay. Type of series: functional, cell-based. The gist of the method: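 HeLa cells seeded at about 5 × 10^4 cells/mL in DMEM with 10% FBS, 2 mM glutamine, gentamicin; 24 h adaptation (37 °C, 5% CO2), then 24 h peptide exposure. MTT 4 h, formazan in DMSO read at 570 nm. 2-fold series 256–0.5 (open) or 512–1 μg/mL (closed), four repetitions; IC50 extrapolated from killing curves. Closed form handled in dim light.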

In series [7] the test system is Bacillus subtilis. The experiment in a line: Antimicrobial activity against Bacillus subtilis DSM 347 after 22 hrs by resazurin dye based spectrophotometry. The note with it: DSM 347, 22 h. Type of series: functional. The gist of the method: as §2

As to `Cc1sc2cc1C1=C(CCC1)c1cc(sc1C)C(=O)[C@H]1CCCN1C(=O)[C@H](C(C)C)NC(=O)[C@H](CCCN)NC(=O)[C@H](C(C)C)NC(=O)[C@@H]1CCCN1C(=O)[C@@H](Cc1ccccc1)NC(=O)[C@H](C(C)C)NC(=O)[C@H](CCCN)NC(=O)[C@H]([C@H](O)C(C)C)NC2=O`, the selectivity ratio stood at 2.2 in series [1], 0.6 in series [4] and 28 in series [5]. Further, in series [2], the HC50 at 0.5 h turned out to be 56 µM. For the same compound, the values for the MIC in series [3] and in series [7] were 100 µM (≈ 128 µg/mL) and 2 µM (≈ 2.57 µg/mL), respectively. Also, the half-maximal inhibitory concentration (IC50) in series [6] turned out to be 25 µM.
As for `Cc1sc2cc1C1=C(CCC1)c1cc(sc1C)C(=O)[C@H]1CCCN1C(=O)[C@H](CCCCN)NC(=O)[C@H](C13CC4CC(CC(C4)C1)C3)NC(=O)[C@H](CCCN)NC(=O)[C@@H]1CCCN1C(=O)[C@@H](Cc1ccccc1)NC(=O)[C@H](CCCN)NC(=O)[C@H](C13CC4CC(CC(C4)C1)C3)NC(=O)[C@H](CCCN)NC2=O`, the selectivity ratio in series [1] is 0.1; in series [4], 0.1; in series [5], 0.3. The concentration for 50% haemolysis (HC50) at 0.5 h in series [2] came out at 1 µM. In addition, the results for the minimum inhibitory concentration (MIC) in series [3] and in series [7] were 16 µM (≈ 23.7 µg/mL) and 3 µM (≈ 4.44 µg/mL), respectively. Also, the half-inhibitory concentration (IC50) in series [6] is 11 µM.
Turning to `Cc1sc2cc1C1=C(CCC1)c1cc(sc1C)C(=O)[C@H]1CCCN1C(=O)[C@H](C(C)C)NC(=O)[C@H](CCCN)NC(=O)[C@H](C(C)C)NC(=O)[C@@H]1CCCN1C(=O)[C@@H](Cc1ccccc1)NC(=O)[C@H](C(C)C)NC(=O)[C@H](CCCN)NC(=O)[C@H](CC(=O)NC(C)C)NC2=O`, the values for the selectivity ratio in series [1], in series [4] and in series [5] were 2.3, 1.6 and 51, respectively. In series [2], the HC50 at 0.5 h came out at 153 µM. Besides, the MIC in series [3] was 98 µM (≈ 128 µg/mL); in series [7], 3 µM (≈ 3.93 µg/mL). The half-inhibitory concentration (IC50) in series [6] stood at 66 µM.
Regarding `CC(C)C[C@@H]1NC(=O)[C@H](CCCCN)NC(=O)[C@H](C(C)C)NC(=O)C2=CC3=C4CCCC4=C4C=C(S[C@]4(C)[C@@]3(C)S2)C(=O)[C@H]2CCCN2C(=O)[C@H](C(C)C)NC(=O)[C@H](CCCCN)NC(=O)[C@H](C(C)C)NC(=O)[C@H](CC(C)C)NC(=O)[C@@H](CCCCN)NC(=O)[C@@H]2CCCN2C(=O)[C@@H](Cc2ccccc2)NC(=O)[C@H](C(C)C)NC(=O)[C@H](CCCCN)NC1=O`, the figures for the selectivity ratio in series [1], in series [4] and in series [5] were 0.8, 0.2 and 7, respectively. In addition, in series [2], the HC50 at 0.5 h is 14 µM. Also, the results for the MIC in series [3] and in series [7] were 73 µM (≈ 129 µg/mL) and 2 µM (≈ 3.53 µg/mL), respectively. Also, in series [6], the half-inhibitory concentration (IC50) stood at 18 µM.
On to `CC(C)NC(=O)C[C@@H]1NC(=O)C2=CC3=C4CCCC4=C4C=C(S[C@]4(C)[C@@]3(C)S2)C(=O)[C@H]2CCCN2C(=O)[C@H](C(C)C)NC(=O)[C@H](CCCN)NC(=O)[C@H](C(C)C)NC(=O)[C@@H]2CCCN2C(=O)[C@@H](Cc2ccccc2)NC(=O)[C@H](C(C)C)NC(=O)[C@H](CCCN)NC1=O`, for which the selectivity ratio in series [1] was 2; in series [4] it was 2; in series [5] it was 7.8. Further, in series [2], the HC50 at 0.5 h was 391 µM. Moreover, the minimal inhibitory concentration (MIC) was 196 µM (≈ 257 µg/mL) in series [3] and 49 µM (≈ 64.2 µg/mL) in series [7]. In addition, the half-inhibitory concentration (IC50) in series [6] was found to be 196 µM.
For the compound `CC(C)C[C@@H]1NC(=O)[C@H](CCCN)NC(=O)[C@H](C)NC(=O)C2=CC3=C4CCCC4=C4C=C(S[C@]4(C)[C@@]3(C)S2)C(=O)[C@H]2CCCN2C(=O)[C@H](C)NC(=O)[C@H](CCCN)NC(=O)[C@H](C(C)C)NC(=O)[C@@H]2CCCN2C(=O)[C@@H](Cc2ccccc2)NC1=O`, the selectivity ratio was found to be 1.7 in series [1], 0.8 in series [4] and 4.4 in series [5]. Further, the HC50 at 0.5 h in series [2] was 175 µM. Besides, the MIC in series [3] turned out to be 212 µM (≈ 257 µg/mL); in series [7], 40 µM (≈ 48.4 µg/mL). Besides, the IC50 in series [6] stood at 106 µM.
